For orientation: bioavailability means dose-corrected exposure relative to a reference, in per cent.

The source of these data is ChEMBL document CHEMBL1799933, “Discovery of a selective allosteric M1 receptor modulator with suitable development properties based on a quinolizidinone carboxylic acid scaffold” (J Med Chem, 2011).

One data set has as its system Cerebrospinal fluid. Description: Drug level in Sprague-Dawley rat cerebrospinal fluid at 10 mg/kg, po. In kind it is ADME, organism-based. Further details: dose 10 mg/kg, route oral. The note with it: in vivo, read-out: Drug uptake. The essentials:
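Rats dosed orally at 10 mpk. Plasma, brain and CSF sampled at 2 h and concentrations determined by bioanalysis.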

The nature of data set [1]: Oral bioavailability in rhesus monkey. The note with it: in vivo. The class given is ADME, organism-based, Macaca mulatta.
The nature of data set [2]: Metabolic stability in rat NADPH-fortified hepatic microsomes assessed as oxidative metabolism. In kind it is ADME, Liver. The essentials:
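Compound incubated with NADPH-fortified hepatic microsomes from rat, dog, monkey or human. Oxidative metabolism monitored.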

The target of data set [3] is T1, Muscarinic acetylcholine receptor M1 (Homo sapiens) (UniProt P11229).
T1 sequence (whole entry): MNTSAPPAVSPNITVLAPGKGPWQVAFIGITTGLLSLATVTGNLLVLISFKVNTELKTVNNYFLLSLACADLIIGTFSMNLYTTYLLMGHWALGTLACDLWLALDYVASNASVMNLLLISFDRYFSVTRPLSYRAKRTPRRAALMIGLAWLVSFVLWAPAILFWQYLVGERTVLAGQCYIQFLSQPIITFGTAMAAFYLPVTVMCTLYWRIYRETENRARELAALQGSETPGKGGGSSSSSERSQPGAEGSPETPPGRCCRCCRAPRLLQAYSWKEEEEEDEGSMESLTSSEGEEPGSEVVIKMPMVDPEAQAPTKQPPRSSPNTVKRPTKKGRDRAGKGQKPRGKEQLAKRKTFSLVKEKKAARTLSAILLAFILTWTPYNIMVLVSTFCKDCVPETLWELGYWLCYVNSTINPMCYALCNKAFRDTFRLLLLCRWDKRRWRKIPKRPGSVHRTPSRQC
Description: Positive allosteric modulation of human muscarinic M1 receptor expressed in CHONFAT cells assessed as potentiation of acetylcholine-induced calcium mobilization at 0.1 uM preincubated for 4 mins measured after 1 hr by FLIPR assay relative to control. In kind it is functional, cell-based. The essentials: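 CHO-NFAT cells expressing human M1, 25,000 cells/well, grown overnight at 37 °C, 6% CO2. Washed in HBSS with 20 mM Hepes, 2.5 mM probenecid, 0.1% BSA, then loaded with 1 μM Fluo-4AM for 1 h at 37 °C. Compound preincubated 4 min (final DMSO 0.67%), then serially diluted ACh added for 4 min. Ca2+ flux read by FLIPR384; fold leftward shift of the ACh dose-response curve.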
(In general: Calcium flux is commonly read through the fluorescence of an indicator in the cells.)

Data set [4] deals with T2, Muscarinic acetylcholine receptor M1 (Rattus norvegicus) (UniProt P08482).
T2 sequence (whole entry): T1 sequence (whole entry) with A5V, T254S, P309S, R320K, A337G, I413V
Description: Agonist activity at rat muscarinic M1 receptor expressed in CHOK1 cells assessed as potentiation of acetylcholine-induced calcium mobilization preincubated for 4 mins measured after 1 hr by FLIPR assay. In kind it is functional, cell-based. The note with it: CHO-K1. The essentials:
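CHO-NFAT cells expressing the named muscarinic receptor (human M1–M4; rhesus, dog or rat M1 in CHO-K1) were plated at 25,000 cells/well and grown overnight at 37 °C, 6% CO2. Cells were loaded with 1 μM Fluo-4AM for 1 h, washed, and preincubated 4 min with serially diluted compound (final DMSO 0.67%). They were then stimulated 4 min with an EC20 of ACh, and Ca2+ flux was read by FLIPR384.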

Where a chain is given by its changes, count along the chain named.

As to `N#CC1(c2ccccn2)CCN(Cc2cc(C(=O)O)c(=O)n3ccccc23)CC1` [MSD-M1PAM], the concentration with Cerebrospinal fluid amounted to 135 nM. In data set [1], this compound yielded a bioavailability of 55%. Besides, the Stability result in data set [2] is given as “Stable”. Further, the fold change (FC) in data set [3] worked out at 3. Also, in data set [4], the IP turned out to be 89 nM.
